Hits are enriched below; roughly 2.4% of the tested compounds scored in any of these assays.
T cruzi inh: blocks replication of Trypanosoma cruzi | T. cruzi beta-gal in NIH3T3, luminescence, 90 h | inhibition, % (test concentration not listed) | hit rate 1.4% among 300,000;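 active means mean inhibition across valid replicates above about 55%, limit read from the data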;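 further: signal also drops with host cell toxicity which is not excluded here; 0% = plate median of DMSO wells and 100% = zero luminescence signal; higher percent means less beta-gal luminescence so fewer parasites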
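compound dosing = single 50 nL compound addition per well in DMSO | material = NIH/3T3 host cells with β-galactosidase reporter T. cruzi | input = 5,000 host fibroblasts per well | timing = ≥90 h infection period, 3 h prior cell attachment | read-out basis = percent inhibition of parasite-derived β-gal signal | detection = GalScreen β-gal luminescence, detergent lysis, 60 min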
Fh CTSL1 inh: counter-screen for PFM18AAP inhibitors: inhibitors of F. hepatica cathepsin L1. AID 1906. hit rate 0.49% among 300,000. inhibition, % at 5.96 µM. recombinant F. hepatica cathepsin L1, Z-Leu-Arg-MCA fluorescence;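 active means inhibition above the mean of all tested compounds plus 3 SD, set per screening campaign, cut at about 17% in these data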;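 further: 0% = plate median of test compound wells and 100% = 1 µM Z-Phe-Ala-diazomethylketone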
PP5 inh: blocks human protein phosphatase 5 activity; P53041; purified PP5c, OMFP substrate fluorescence; hit rate 0.18% among 320,000; inhibition, % at 6.7 µM;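 active means inhibition above the campaign's mean inhibition across all tested compounds plus 3 SD, cut at about 9.5% in these data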;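 further: 0% = DMSO only and 100% = 100 µM cantharidin control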
Target sequence (P53041 whole entry, looked up): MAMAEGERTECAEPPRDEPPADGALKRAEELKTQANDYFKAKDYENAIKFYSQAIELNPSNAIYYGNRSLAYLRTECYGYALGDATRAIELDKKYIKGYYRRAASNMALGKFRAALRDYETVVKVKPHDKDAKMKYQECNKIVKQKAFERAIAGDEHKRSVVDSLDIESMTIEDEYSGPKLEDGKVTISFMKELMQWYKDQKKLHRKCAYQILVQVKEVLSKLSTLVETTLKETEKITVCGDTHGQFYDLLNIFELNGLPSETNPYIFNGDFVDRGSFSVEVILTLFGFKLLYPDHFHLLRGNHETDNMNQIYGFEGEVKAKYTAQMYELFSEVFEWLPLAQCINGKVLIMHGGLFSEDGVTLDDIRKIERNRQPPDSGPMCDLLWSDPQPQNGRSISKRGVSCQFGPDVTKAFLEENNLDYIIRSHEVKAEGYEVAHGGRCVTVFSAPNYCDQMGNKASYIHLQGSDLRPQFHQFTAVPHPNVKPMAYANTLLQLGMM
p-CIP stab down: p/CIP protein destabilization; F442A p/CIP-EGFP cells, EGFP fluorescence, 16 h; decrease of EGFP signal, % at 10 µM; hit rate 0.01% among 290,000; AID 1984;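 active means EGFP signal decrease of at least 30% at 10 µM or well 3 SD below plate mean, unless failing retest; inactive means the rest, including hits failing retest or dose response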
GASC-1 inh: inhibitors of human GASC-1 (JMJD2C) demethylase; GST-JMJD2C(1-420) H3K9me3 demethylation, DELFIA europium; inhibition, % at 2.35 µM; hit rate 0.069% among 330,000; AID 2099;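 active means more than half of a compound's replicate wells show inhibition beyond 50%, single wells judged on their own value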;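 further: signal counts dimethyl H3K9 product captured on neutravidin plate; 0% = median of DMSO wells and 100% = 0.3 times that DMSO median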
H9c2 protect: modulators protecting cardiomyocytes from myocardial damage; H9c2 cardiomyocytes, H2O2 injury protection, ATPLite, 2 h; protection from H2O2 cell death, % at 20 µM; hit rate 0.63% among 360,000; AID 588492;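 active means compounds giving at least 50% protection of heart cells from peroxide-induced death in the single-dose screen, raw or plate-pattern-corrected value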;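 further: 0% = DMSO wells with peroxide and 100% = DMSO wells without peroxide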
Starred values were filed as active, the others as inactive; ? = inconclusive; · = no result given.

SMILES | T cruzi inh | Fh CTSL1 inh | PP5 inh | p-CIP stab down | GASC-1 inh | H9c2 protect
Cc1cccc2c1NC(C)CC2C (configuration not stated) | 59* | 3 | 0 | -8 | 7 | 7
CCC(=O)N1CCc2cc(Br)cc(S(=O)(=O)CC(=O)OC)c21 | -18 | -3 | 1 | -19 | 99* | -3
Cc1ccc(C(=O)CNc2ccc(Cl)cc2)cc1 | -45 | 2 | 1 | 12 | 13 | 3
O=S(=O)(/N=C(/c1ccccc1)N1CCOCC1)c1ccc(F)cc1F | · | · | · | · | 6 | -4
COc1cccc(/C=N/NC(=O)C(C)n2nc(C)c([N+](=O)[O-])c2C)c1O (configuration not stated) | -15 | -2 | 0 | 7 | -2 | 33
O=C(CCl)NCc1c(Cl)cccc1-n1cccc1 | -19 | 17* | 0 | 5 | -1 | 12
CCc1nnc(NC(=O)CN2C(=O)N(C)C3(CCCCC3)C2=O)s1 | · | · | 4 | · | 2 | 15
C=CCOCCn1[nH]c2ccccc2c1=O | · | -4 | 1 | · | -1 | 7
CC(C)OP(=O)(OC(C)C)C(Nc1ccccc1)c1ccc2c(c1)OCO2 (configuration not stated) | -24 | 0 | 6 | -4 | 5 | 23
Nc1nc(N)c2ncn(C3C=CC(CO)C3)c2n1 (configuration not stated) | · | · | · | · | · | 2
O=C(CCn1nc(-c2ccccc2)c2ccccc2c1=O)N1CCN(c2ccccc2)CC1 | 4 | 3 | 2 | -6 | 8 | 53*
CCOc1ccc(C2c3c(oc4ccccc4c3=O)C(=O)N2c2ccc(C)cn2)cc1OC (configuration not stated) | 33 | -3 | 1 | -1 | -12 | 16
CC(C)(C)c1ccc(/C=C(\c2nc3ccccc3[nH]2)S(=O)(=O)c2ccccc2)cc1 | 56* | 0 | 1 | · | 1 | -12
CC(C)/C=C1\CC/C(=C\c2cccnc2)C1=O | 56* | -1 | 2 | -5 | 4 | 1
O=C(O)C(Cc1ccccc1)N1C(=O)c2ccccc2C1=O (configuration not stated) | -2 | -3 | 2 | -4 | -1 | 1
CCn1c(=O)n(CC)c2cc(N3CCCC3)c(NC(=O)c3cc(Br)ccc3OC)cc21 | 64* | 11 | 0 | -4 | 10 | ·
CC1=C(C(=O)Nc2cccc(C(=O)NC3CCCCC3C)c2)SCCO1 (configuration not stated) | 11 | 3 | -1 | -10 | 3 | -4
COc1ccc(CN(C)C(C)C(=O)N(C)CC(=O)Nc2ccc(C)cc2)cc1F (configuration not stated) | · | · | 1 | · | 1 | 7
O=C(NNC(=S)Nc1ccc(Cl)c(Cl)c1)c1ccccn1 | 62* | 4 | -1 | 2 | 8 | 37
CCCCCCC[C@H](N)[C@H](O)C(=O)N(C)[C@@H](CCS(C)=O)C(=O)N[C@@H](Cc1ccc(O)cc1)C(=O)N[C@@H](Cc1ccc(O)cc1)C(=O)O (some centres not stated) | -3 | -1 | 88* | -7 | 19 | -4
COc1ccc(-c2noc(CCC(=O)N3CCN(c4ccc(Cl)cc4)CC3)n2)cc1 | · | · | · | · | · | -10
COc1ccc(CCn2c(Br)nc3c2c(=O)[nH]c(=O)n3C)cc1 | -22 | 0 | 3 | 14 | -9 | 64*
Cc1cccc2nc(-c3ccccc3)nc(N3CCC(O)(c4ccc(Cl)cc4)CC3)c12 | 60* | 3 | 0 | 3 | -4 | -4
COc1cc(-c2cnc3c(NC=O)cc(-c4ccccc4)cn23)cc(OC)c1OC | · | · | · | · | · | 31
Cc1cccc(C(=O)NCCCNC(=O)c2cccnc2)c1 | -5 | -6 | 2 | 3 | -2 | -4
SMILES | T cruzi inh | Fh CTSL1 inh | PP5 inh | p-CIP stab down | GASC-1 inh | H9c2 protect
CC(NC(=O)CCCCCNC(=O)N1CCn2c1nc1ccccc12)c1ccccc1 (configuration not stated) | 23 | -6 | 1 | 3 | 13 | -1
COCCn1c(SCC(=O)NCC2CCCO2)nc2c([nH]c3ccccc32)c1=O (configuration not stated) | -1 | 2 | 2 | -5 | 3 | 7
COc1cccc(NC(=S)/C(=C(\[O-])c2cc(C)n(-c3ccccc3F)c2C)[n+]2ccc(N(C)C)cc2)c1 | 75* | -3 | -2 | 9 | -6 | -22
COc1cc(/C=N/NC(=O)Cc2cccs2)c([N+](=O)[O-])cc1OC | -4 | 0 | -2 | -15 | -6 | 5
COC(=O)C(Cc1ccccc1)NC(=O)COc1ccc(C(C)(C)C)cc1 (configuration not stated) | -3 | 2 | 4 | 9 | 61* | -14
COc1ccccc1CNc1ccc2c(c1)CCC2 | 55* | -1 | -1 | -19 | 1 | 8
CC(C)(C)C(=O)Nc1ccccc1C(=O)NCc1cccnc1 | 14 | 3 | -1 | -7 | -2 | 2
CCCCCCCOc1ccc(OC(=O)c2cccnc2)cc1 | 57* | 1 | 2 | -2 | 8 | -10
Cc1cccc(N2C(=O)CSC2c2cccnc2)c1 (configuration not stated) | -4 | -5 | 0 | 11 | -5 | -6
CC(C)c1ccc(/C=N/Nc2cc(N3CCOCC3)nc(N3CCOCC3)n2)cc1 | · | -1 | 4 | -7 | 2 | -6
O=C(NCCN1CCOCC1)c1ccc2c(c1)N(Cc1ccc(Cl)cc1)C(=O)CS2 | 7 | -1 | 1 | 9 | -3 | 5
CCc1ccccc1N(C(=O)c1snc(C(N)=O)c1N)C(C(=O)NCC1CCCO1)c1ccc(C)o1 (configuration not stated) | 4 | 9 | 0 | -33 | -22 | -1
Cc1cc(C)n(-c2nc(SCCN(C)C)c3c4c(sc3n2)COC(C)(C)C4)n1 | 65* | 0 | 2 | -4 | 34 | 3
Cc1cccc(NC(=O)CCC(=O)N/N=C/c2cc([N+](=O)[O-])ccc2O)c1 | -2 | 3 | 0 | 4 | 7 | 58*
N#Cc1c(N)sc(=S)c2c1CCN(Cc1ccccc1)C2 | · | 109* | 2 | 4 | · | ·
CCCCN(C)Cc1c(C)[nH]c2c(Cl)cccc2c1=O | 60* | 0 | -1 | 3 | 5 | -6
Cc1cccc(NS(=O)(=O)c2ccc(NC(=O)CN(c3cc([N+](=O)[O-])ccc3C)S(C)(=O)=O)cc2)c1 | 75* | -1 | 6 | 5 | 4 | -4
CCOc1ccc(-n2c(C)c(C(C)=O)c3cc(OC(C)=O)ccc32)cc1 | 7 | -18 | 2 | -17 | 4 | 50*
Cc1noc(NS(=O)(=O)c2ccc(NC(=O)CC34CC5CC(CC(Br)(C5)C3)C4)cc2)c1C | -10 | 20* | 2 | -12 | 69 | -5
N=c1c(C(=O)NCc2ccccc2)cc2c(=O)n3ccccc3nc2n1CCCN1CCOCC1 | · | 0 | -2 | 14 | · | 12
O=C1c2ccccc2C(=O)N1/N=C/c1ccc(O)c(O)c1 | -12 | 6 | -2 | -7 | 9 | 62*
COc1ccc(-c2cc(NC(C)=O)c3ncc(-c4ccc(OC)c(OC)c4)n3c2)cc1OC | · | · | · | · | · | 67*
CCc1ccc(NC(=O)CSc2ccc(-c3ccccn3)nn2)cc1 | ? | 5 | 4 | -10 | -8 | 50*
Cc1cc(CN2CCCC(N3CCc4ccccc4C3)C2)cc(C)c1O (configuration not stated) | 47 | -1 | 0 | -14 | -1 | 2
CCOC(=O)C(C)Oc1ccc(C2NC(=O)NC(C)=C2C(C)=O)cc1Br (configuration not stated) | -13 | 1 | -2 | 4 | 3 | 55*

Assay outcomes from PubChem BioAssay.
